# ChEMBL document CHEMBL4513216, “Probing the Open Global Health Chemical Diversity Library for Multistage-Active Starting Points for Next-Generation Antimalarials” (ACS Infect Dis, 2020)
# Experiment: Toxicity liver stage against HepG2, at 10uM
# Format: cell-based
# Parameters: test concentration 10 uM, cell line HepG2-A16-CD81EGFP
# Details: human, HepG2-A16-CD81EGFP cells; read-out: INHIBITION
# Summary of the method: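 Uninfected HepG2-A16-CD81EGFP cells, 3 × 10^3 per well, 1536-well, plated on prespotted compound at 10 μM final, parasite-free screening media added to match infected plates; puromycin 10 μM positive, DMSO 0.5% negative; run in parallel with 48 h PbLuc assay at 37 °C, 5% CO2; viability by CellTiter-Glo luminescence, normalized to controls.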
compound,measurement,value
CCC(C)(C)n1nnnc1C(c1cccs1)N1CCc2ccccc21 (centres undefined),cytotoxicity at 10 µM,8.67%
CS(=O)(=O)N1CCC2(CCN(Cc3nccs3)CC2)CC1,cytotoxicity at 10 µM,8.28%
Cc1ccc(NC(=O)c2ccc(=O)n(CC(=O)Nc3nccs3)n2)cc1,cytotoxicity at 10 µM,0.592%
CS(=O)(=O)N1CC(=O)N(CCCc2ccccc2)CC(O)C1 (centres undefined),cytotoxicity at 10 µM,-7.99%
CCOC(=O)N1[C@@H](c2ccco2)[C@@H](C(=O)NC)C[C@]12CCCCNC2=O,cytotoxicity at 10 µM,-4.57%
COc1ccc(C(=O)N2CC(=O)N(CC3CC3)CC(O)C2)cc1 (centres undefined),cytotoxicity at 10 µM,4.77%
CCOC(=O)N1CCC(OC)c2ccccc2N(CC(=O)NC)C(=O)C1 (centres undefined),cytotoxicity at 10 µM,9.12%
CCOC(=O)COc1nc(CC(C)C)c2c(c1C#N)CCC2,cytotoxicity at 10 µM,-5.72%
Cc1occc(=O)c1OCc1noc(C(=O)NC(C)C)n1,cytotoxicity at 10 µM,4.6%
O=C(Cc1ccc(F)cc1)NCC1CCN(Cc2ccsc2)CC1,cytotoxicity at 10 µM,-7.15%
CC(O)(CCc1ccccc1)CNC(=O)c1cccs1 (centres undefined),cytotoxicity at 10 µM,-1.44%
CCS(=O)(=O)N1CCC2(CC1)CC[C@@]1(C(=O)N(C)C)CN(C(C)=O)C[C@@H]21,cytotoxicity at 10 µM,6.43%
O=C(c1ccco1)N1CCO[C@@H]2CN(c3ncc(F)cn3)CC[C@@H]2C1,cytotoxicity at 10 µM,4.74%
Cc1ccnc(OC[C@]23COC[C@H]2CN(C(=O)c2ccnn2C)C3)n1,cytotoxicity at 10 µM,3.16%
COc1ccccc1C1SCC(=O)Nc2n[nH]cc21 (centres undefined),cytotoxicity at 10 µM,-1.84%
Nc1no[n+]([O-])c1C(=O)NCc1cccnc1,cytotoxicity at 10 µM,5.93%
Cc1ccc(C(=O)N2CCC(c3noc(-c4cccnc4)n3)CC2)cn1,cytotoxicity at 10 µM,2.6%
Cc1ncsc1-c1cc(C(=O)NCCO)ccn1,cytotoxicity at 10 µM,-6.58%
CC(C)C(=O)N1CCC([C@@H]2C[C@H](C(F)F)n3ncnc3N2)CC1,cytotoxicity at 10 µM,6.21%
CN(C)C(=O)CN1CCCC1c1cccc(Cc2ccccc2F)n1 (centres undefined),cytotoxicity at 10 µM,-6.94%
CCn1ccc(C(=O)N2CCOC(c3nc(-c4cccs4)no3)C2)n1 (centres undefined),cytotoxicity at 10 µM,10.9%
CC(=O)N1CCC(c2ccnc(Nc3cncnc3)n2)C1 (centres undefined),cytotoxicity at 10 µM,0.951%
CN1CCN(C)c2cc(NC(=O)c3cc[nH]n3)ccc2C1,cytotoxicity at 10 µM,-10.9%
O=C(Cc1ccc(-n2cnnn2)cc1)Nc1cnn(CC(F)F)c1,cytotoxicity at 10 µM,1.97%
CC(=O)Nc1nc(CNc2ccccc2CCC(F)(F)F)cs1,cytotoxicity at 10 µM,27.9%
COCCNC(=O)CN1CCN(c2nc3cc(C)ccc3o2)CC1,cytotoxicity at 10 µM,5.75%
CC1CCCCN1C(=O)CCn1cnc2sccc2c1=O (centres undefined),cytotoxicity at 10 µM,3.63%
Cc1ccc(C(=O)NC(C)Cn2cccn2)c(=O)[nH]1 (centres undefined),cytotoxicity at 10 µM,-2.16%
Cc1nnc(C(C)N2CCCN(Cc3noc(C4CC4)n3)CC2)o1 (centres undefined),cytotoxicity at 10 µM,-21.2%
COC(=O)CCN(CC1CCCO1)C(=O)Cc1ccc(OC)c(OC)c1 (centres undefined),cytotoxicity at 10 µM,4.08%
NC(=O)c1cc(C2CC2)nc2ccc(F)cc12,cytotoxicity at 10 µM,3.87%
N#CCCCOc1cccc(CN2CCCC2c2ccc[nH]2)c1 (centres undefined),cytotoxicity at 10 µM,-14.5%
CC(NC1(CNC(=O)NC2CC2)CCOCC1)c1ccccc1 (centres undefined),cytotoxicity at 10 µM,10.2%
CCCC(NC(=O)c1ccc(C)cc1C)c1nnn[nH]1 (centres undefined),cytotoxicity at 10 µM,-3.82%
Cc1n[nH]c(C2CN(CC(=O)NCCc3ccccc3C)CCO2)n1 (centres undefined),cytotoxicity at 10 µM,-3.94%
Cn1cc(S(=O)(=O)NC(CO)Cc2c[nH]c3ccccc23)cn1 (centres undefined),cytotoxicity at 10 µM,-7.37%
CC(c1nc(C2CC2)no1)N(C)Cc1ccc(Cl)cc1 (centres undefined),cytotoxicity at 10 µM,3.74%
Fc1ccc(Br)c(NCc2nnsc2Cl)c1,cytotoxicity at 10 µM,14.3%
OC(CNC1CCOCC1)c1ccc(Cl)c(F)c1 (centres undefined),cytotoxicity at 10 µM,-1.12%
CC(C)c1nnc2n1CCN(C(=O)c1cnc(C3CC3)s1)C2,cytotoxicity at 10 µM,4.87%
Nc1ccnn1C1CCN(Cc2ccccc2)C1 (centres undefined),cytotoxicity at 10 µM,6.36%
O=C(O)c1ccc(OC2CCOCC2)cc1,cytotoxicity at 10 µM,-6.11%
CN(C(=O)c1ccc[nH]1)C1CCC(NC(=O)OC(C)(C)C)CC1 (centres undefined),cytotoxicity at 10 µM,-11.9%
CSCCC(NC(=O)C1CC1)C(=O)N(C)Cc1ccsc1 (centres undefined),cytotoxicity at 10 µM,-3.96%
Cc1ccc(C)c(CS(=O)(=O)CC(=O)N(C)Cc2cccc(F)c2)c1,cytotoxicity at 10 µM,4.42%
CC(C(=O)NC1CC1)S(=O)(=O)Cc1csc(-c2cccs2)n1 (centres undefined),cytotoxicity at 10 µM,9.02%
COc1cc(C)c(CNC(C)c2csc(C3CC3)n2)cc1OC (centres undefined),cytotoxicity at 10 µM,-2.21%
O=C1OCCC1N1CCN(c2ccc(O)cc2)CC1 (centres undefined),cytotoxicity at 10 µM,-1.29%
CC(NC(=O)C1(NC(=O)c2ccc3[nH]ncc3c2)CCCC1)C1CC1 (centres undefined),cytotoxicity at 10 µM,-2.03%
COCCN1C(=O)CC[C@@H]2[C@H]1CCN2S(=O)(=O)c1cccs1,cytotoxicity at 10 µM,-87.2%
N#Cc1ccc(C(=O)N2CCc3c(COCC4CC4)cncc3C2)cc1,cytotoxicity at 10 µM,-98.8%
Cc1cccc(CN2CCC3(CC2)COC(COCC2CC2)C3)n1 (centres undefined),cytotoxicity at 10 µM,-108%
Cc1nc(-c2nc(C(=O)NC3CC3)c3ccccn23)cn1C(C)C,cytotoxicity at 10 µM,-103%
CO[C@@H]1CCN(C(=O)c2cnoc2C)[C@H]1Cc1ccccc1,cytotoxicity at 10 µM,-72.3%
CN1CCN(c2ncnc3c2CCN(C(=O)c2cccn2C)CC3)CC1,cytotoxicity at 10 µM,-71%
COCc1nc(NC(C)c2c(C)n[nH]c2C)c2cnn(C)c2n1 (centres undefined),cytotoxicity at 10 µM,-13.4%
CC(C)c1nnc2sc(CC3CN(Cc4ccccc4)CCO3)nn12 (centres undefined),cytotoxicity at 10 µM,-2.66%
Cc1ccc(OC2(C(=O)O)CCN(C(=O)c3ccoc3C)CC2)cn1,cytotoxicity at 10 µM,-1.56%
CCCn1cc(C(=O)NC(C)c2c(C)nn(CC)c2C)c(C)n1 (centres undefined),cytotoxicity at 10 µM,5.31%
COc1nc2c(cc1C(=O)NCc1nc(CSC)no1)CCC2,cytotoxicity at 10 µM,-11.7%
CCc1cn[nH]c1C1CCN(c2cc(C)c3cccc(OC)c3n2)CC1,cytotoxicity at 10 µM,19%
Cc1n[nH]c(C)c1CCNC(=O)Nc1ccc(S(C)(=O)=O)cc1,cytotoxicity at 10 µM,-5.01%
Cc1ccc(C(C(=O)NCCN2CCC(CO)CC2)N(C)C)cc1 (centres undefined),cytotoxicity at 10 µM,-10.2%
Cc1c(C(=O)N2CCN(C)[C@@H]3CS(=O)(=O)C[C@@H]32)[nH]c2ccc(F)cc12,cytotoxicity at 10 µM,-9.2%
O=C(c1ccc[nH]1)N1CCc2cc(S(=O)(=O)N3CCOCC3)ccc2C1,cytotoxicity at 10 µM,-3.44%
Cc1cnc(C(=O)N2CCNCC2C(=O)NCc2ccncc2)cn1 (centres undefined),cytotoxicity at 10 µM,0.89%
CCNC(=O)C1CN(Cc2c(-c3cc(C)on3)nn(C)c2Cl)CCO1 (centres undefined),cytotoxicity at 10 µM,-4.37%
COCCN1CCCC(O)(CN2CCCN(c3ncccn3)CC2)C1=O (centres undefined),cytotoxicity at 10 µM,-3.95%
Cn1ccc2ccc(C(=O)N3CCC[C@H]3C(=O)N3CCOCC3)cc21,cytotoxicity at 10 µM,-0.829%
CN(C)c1ncnc2c1CCN(S(=O)(=O)c1cccc(Cl)c1Cl)C2,cytotoxicity at 10 µM,10.4%
CCS(=O)(=O)N1CCCC(c2nccn2Cc2ccccn2)C1 (centres undefined),cytotoxicity at 10 µM,-10.5%
CCc1c(C)nn(CC(=O)NC(C)c2n[nH]c(C)n2)c1C (centres undefined),cytotoxicity at 10 µM,-14.1%
CCCn1ccnc1CNC(=O)C1COc2cc(OC)ccc2C1 (centres undefined),cytotoxicity at 10 µM,1.61%
Cc1cc(C)c2c(N3CCC(C(=O)N4CCCC4)CC3)ncnc2n1,cytotoxicity at 10 µM,-0.218%
FC(F)(F)CCc1ccnc(NC2CCOC2)n1 (centres undefined),cytotoxicity at 10 µM,16.4%
O=C1Cc2cc(NC(=O)N3CCCN(Cc4cccs4)CC3)ccc2N1,cytotoxicity at 10 µM,0.929%
CCCc1nc(C(=O)N[C@H]2COC[C@@H]2N2CCN(C)CC2)cs1,cytotoxicity at 10 µM,-23.8%
CCn1cc(CN(C)S(=O)(=O)c2cnn(CC)c2C)c(C)n1,cytotoxicity at 10 µM,3.13%
O=C(NCCn1ccnc1)c1ccn(-c2ccc(F)cc2)n1,cytotoxicity at 10 µM,-1.03%
Cc1nn(C)c(C)c1CC(=O)N1CCc2nnc(N(C)C)cc2C1,cytotoxicity at 10 µM,-7.63%
CC(C)c1cc(NC(=O)CNC2CCCN(c3cccnn3)C2)on1 (centres undefined),cytotoxicity at 10 µM,-1.79%
O=c1[nH]c(CN(Cc2ccco2)C2CCCC2)nc2ccccc12,cytotoxicity at 10 µM,11.6%
CCc1c(C(=O)N2CCN(c3ncccn3)CC2)cnn1C(C)(C)C,cytotoxicity at 10 µM,-1.91%
CN(CC(=O)N1CCC(Oc2ccccc2)CC1)c1cnccn1,cytotoxicity at 10 µM,2.12%
Cc1ncc2c(n1)CN(Cc1nnc(Cc3ccccc3)o1)CC2,cytotoxicity at 10 µM,1.13%
c1sc(C2CCCC2)nc1CN1CCn2c(nnc2C2CC2)C1,cytotoxicity at 10 µM,-1.62%
Cc1ccc(NC2CCN(C(=O)CC3CCCO3)CC2)nn1 (centres undefined),cytotoxicity at 10 µM,-10.5%
CC(Nc1cccc(CN2CCOC2=O)c1)C(=O)Nc1ccccc1F (centres undefined),cytotoxicity at 10 µM,-5.25%
Cc1cnc(CN(C)C2CCN(CC(=O)N(C)c3nccs3)C2)o1 (centres undefined),cytotoxicity at 10 µM,-4.1%
CC(NC(=O)N1CCC(n2cncn2)CC1)c1ccc(F)cc1F (centres undefined),cytotoxicity at 10 µM,-9.88%
CCc1nc2n(n1)CC(NCC(=O)Nc1nccs1)CC2 (centres undefined),cytotoxicity at 10 µM,-7.13%
Cc1ccccc1CC(=O)N(C)C1CCN(c2ccccn2)CC1,cytotoxicity at 10 µM,-2.74%
CCCc1noc(CN2CCCC2c2c(C)nn(C)c2OC)n1 (centres undefined),cytotoxicity at 10 µM,9.94%
Cc1cnn(C2CCCN(C(=O)c3cccc(Cn4ccnc4)c3)C2)c1 (centres undefined),cytotoxicity at 10 µM,-1.03%
CCc1nccn1C1CCCN(C(=O)c2cc3nc(C)ccc3o2)C1 (centres undefined),cytotoxicity at 10 µM,-15.5%
CC(C)c1nnc2n1CCN(C(=O)c1ccc(-n3cnnc3)cc1)C2,cytotoxicity at 10 µM,-11.5%
O[C@@H]1CN(Cc2cccc(F)c2)CC[C@H]1NCc1ccccn1,cytotoxicity at 10 µM,-1.6%
CCCC(=O)N(CCCN1CCOCC1)c1nc2c(C)ccc(Cl)c2s1,cytotoxicity at 10 µM,-10.2%
c1cnc(NC2COC3(CCN(Cc4nccs4)CC3)C2)cn1 (centres undefined),cytotoxicity at 10 µM,-79.9%
CC1c2ncc(Cn3cccn3)n2CCN1S(C)(=O)=O (centres undefined),cytotoxicity at 10 µM,-99.2%
O=C(CC1CC1)N1CCn2cc(Cn3cccn3)nc2C1,cytotoxicity at 10 µM,-78.5%
CN(C)C[C@H]1OC[C@@H]2CCN(S(=O)(=O)c3ccc(F)cc3)C[C@@H]21,cytotoxicity at 10 µM,-85.7%
O=C(NC1CC1)N1CCC2(CC1)CC(N1CCOCC1)c1ccccc12 (centres undefined),cytotoxicity at 10 µM,-109%
CCc1ccc(CN2CC[C@@H]3CN(S(C)(=O)=O)CCO[C@@H]3C2)o1,cytotoxicity at 10 µM,-0.461%
Cc1ccc2c(n1)N(CCN(C)C)CCN(Cc1c(C)noc1C)C2,cytotoxicity at 10 µM,5.74%
CNC(=O)CN1CCO[C@H]2CN(CC3CC3)C[C@H]21,cytotoxicity at 10 µM,6.25%
c1cnc(N2CCO[C@H]3CN(Cc4ccsc4)C[C@H]32)nc1,cytotoxicity at 10 µM,-82%
CN(C)CC1[C@H]2CN(C(=O)c3cc(=O)[nH]c4ccc(F)cc34)C[C@@H]12 (some centres undefined),cytotoxicity at 10 µM,-6.68%
COC1[C@@H]2CC[C@H]1CN(c1nc(C)nc3ccsc13)C2 (some centres undefined),cytotoxicity at 10 µM,18%
